Experimental data gathered from unrelated publications.
Each line is one published result; the experiments were not run side by side.
Cell line: NCI-H460
Effect on: cell growth or viability

COc1cc([C@@H]2c3cc4c(cc3[C@H](O)[C@H]3COC(=O)[C@H]23)OCO4)cc(OC)c1OC — EC50 (MTT; 72 h): 0.0002 µM
Cc1cccc(-n2ncc(Cl)c(Cl)c2=O)c1 — IC50 (resazurin; 96 h): 1.5 µM
C1COCCN1.COc1ccc(/C=C\c2cc(I)c(OC)c(I)c2)cc1OP(=O)(O)O — GI50 (SRB; 48 h): 0.033 µg/mL
N.N.[Cl][Pt][Cl] — IC50 (MTT; 72 h): 2 µM
N.N.[Cl][Pt][Cl] — IC50: 19 µM
CN1C[C@H](C(=O)N[C@]2(C)O[C@@]3(O)[C@@H]4CCCN4C(=O)[C@H](Cc4ccccc4)N3C2=O)C=C2c3cccc4[nH]cc(c34)C[C@H]21 — EC50 (MTT; 72 h): ~25 µM
N.N.[Cl][Pt][Cl] — IC50 (24 h): 50.5 µM
C=C(C)[C@@H]1CC[C@]2(CO)CC[C@]3(C)[C@H](CC[C@@H]4[C@@]5(C)CC[C@H](O)C(C)(C)[C@@H]5CC[C@]43C)[C@@H]12 — IC50 (48 h): 11.5 µM
